# In article PMC2853048 (Journal of medicinal chemistry, 2009):
# Tests used:
# [1] = molecular target: T1, human Gli1 (Homo sapiens, UniProt P08151); experiment: Gli-mediated transcription reporter assay in C3H10T1/2 cells with exogenous Gli1; format: cell-based; conditions: for inhibition of Gli1-mediated transcription (Gli-reporter activity), in words: Gli1-transfected C3H10T1/2 cells, 24 h, 20 µM or 40 µM
# T1 sequence (P08151 1-1106): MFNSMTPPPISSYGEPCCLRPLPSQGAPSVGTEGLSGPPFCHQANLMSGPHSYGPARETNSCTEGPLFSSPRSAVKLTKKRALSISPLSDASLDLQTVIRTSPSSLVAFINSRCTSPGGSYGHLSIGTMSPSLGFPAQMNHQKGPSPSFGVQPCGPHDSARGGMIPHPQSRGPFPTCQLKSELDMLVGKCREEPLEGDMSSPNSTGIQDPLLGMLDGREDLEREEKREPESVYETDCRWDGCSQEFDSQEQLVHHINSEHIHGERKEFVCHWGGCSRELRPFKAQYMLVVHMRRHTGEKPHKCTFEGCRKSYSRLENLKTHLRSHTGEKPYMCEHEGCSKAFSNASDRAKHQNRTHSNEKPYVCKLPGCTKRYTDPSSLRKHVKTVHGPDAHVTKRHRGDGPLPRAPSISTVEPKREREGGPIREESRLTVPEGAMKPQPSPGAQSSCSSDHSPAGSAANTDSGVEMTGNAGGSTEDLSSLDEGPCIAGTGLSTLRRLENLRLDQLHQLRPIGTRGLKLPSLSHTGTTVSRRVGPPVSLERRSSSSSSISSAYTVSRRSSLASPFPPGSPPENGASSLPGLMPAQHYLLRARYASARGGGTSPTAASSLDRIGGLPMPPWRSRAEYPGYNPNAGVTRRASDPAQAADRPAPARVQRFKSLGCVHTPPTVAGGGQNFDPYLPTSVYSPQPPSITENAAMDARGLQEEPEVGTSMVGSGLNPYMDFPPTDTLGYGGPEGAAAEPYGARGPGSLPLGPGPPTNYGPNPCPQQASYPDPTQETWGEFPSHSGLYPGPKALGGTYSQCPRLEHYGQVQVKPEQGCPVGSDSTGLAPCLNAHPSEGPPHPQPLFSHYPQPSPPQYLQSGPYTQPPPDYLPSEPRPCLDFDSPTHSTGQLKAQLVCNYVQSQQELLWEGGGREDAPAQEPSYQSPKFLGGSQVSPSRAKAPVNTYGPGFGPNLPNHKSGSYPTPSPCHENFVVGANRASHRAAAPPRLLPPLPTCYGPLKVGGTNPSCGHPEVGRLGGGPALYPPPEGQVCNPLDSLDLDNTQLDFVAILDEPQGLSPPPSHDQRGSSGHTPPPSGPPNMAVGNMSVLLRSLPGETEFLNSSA
# [2] = Stability of compounds in C3H10T1/2 cell cultures; format: in vitro ADME, mouse; conditions: 24 hours
# [3] = system: endogenous Gli1; experiment: Gli-mediated transcription reporter assay in Rh30 cells; format: cell-based; conditions: Rh30 cells without cotransfection of exogenous Gli1, 24 h, 10, 20 or 40 µM
# Procedure, shortened: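 Rh30 cells were grown in RPMI-1640 with 10% FBS at 37 °C, 5% CO2. At about 70% confluence they were transfected overnight with GliLuc-BS (500 ng/mL) and pRL-CMV (2.5 ng/mL) using Fugene6. Cells were replated, then dosed 18 h later for 24 h. Lysates were read by dual luciferase (firefly/Renilla). DMSO = 0% inhibition; triplicates, SE shown.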
# [4] = system: exogenous Gli1 protein; experiment: Western blot of Gli1 protein levels in Gli1-transfected C3H10T1/2 cells; format: cell-based, human
# [5] = system: BJ-hTERT cells; experiment: Cell viability assay; format: cell-based; conditions: noncancerous human skin fibroblasts, 40 µM, 72 h
# Procedure, shortened: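 Cells plated in 384-well format 24 h before dosing. A 10-mM DMSO stock was diluted in EMEM to 160 µM (4×) and added in triplicate to a final 40 µM. Incubated 68 h at 37 °C, then Alamar Blue for 4 h at 37 °C. Fluorescence read at ex 510 / em 590 nm; viability expressed relative to DMSO control wells.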
# [6] = system: C3H10T1/2 cells; experiment: Toxicity towards C3H10T1/2 cells in the reporter assay; format: cell-based, mouse; conditions: data not shown
Compound,"inhibition of Gli1-mediated transcription (Gli-reporter activity), in words [1]",other results
"C[C@H](C(=O)N(CCc1ccc(O)cc1)CCc1ccc(O)cc1)c1cccc(C(=O)c2ccccc2)c1 [Compound 65, (S)-2-(3-Benzoylphenyl)-N,N-bis(4-hydroxyphenethyl)propanamide]",–,"inhibition selectivity of Gli1-mediated transcription over Gli2-mediated transcription ([1]; C3H10T1/2 cells, from IC50 values): least selective; stability in the C3H10T1/2 cell cultures [2]: stable"
(S)-2-(3-Benzoylphenyl)-N-(4-methoxyphenethyl)propanamide [Compound 47],decrease in the activity,–
"CCCN(CCc1ccc(O)cc1)C(=O)[C@@H](C)c1cccc(C(=O)c2ccccc2)c1 [Compound 63, (S)-2-(3-Benzoylphenyl)-N-(4-hydroxyphenethyl)-N-propylpropanamide]",–,"inhibition of Gli-reporter activity in Rh30 cells, in words [3]: downregulated; exogenous Gli1 protein level [4]: not reduced; stability in the C3H10T1/2 cell cultures [2]: stable; cell viability / toxicity, BJ-hTERT [5]: without showing toxicity"
"C[C@H](C(=O)NCc1ccc(O)cc1)c1cccc(C(=O)c2ccccc2)c1 [Compound 53, (S)-2-(3-Benzoylphenyl)-N-((4-hydroxyphenyl)methyl)propanamide]",decreased activity,–
"C[C@H](COC(=O)Nc1ccc(O)cc1)c1cccc(C(=O)c2ccccc2)c1 [Compound 61, (S)-2-(3-Benzoylphenyl)propyl 4-hydroxyphenylcarbamate]",substantially decreased the activity,–
"O=C(Cc1ccccc1Oc1ccccc1)NCCc1ccc(O)cc1 [Compound 41, N-(4-Hydroxyphenethyl)-2-(2-phenoxyphenyl)acetamide]",decreased activity,–
"O=C(Cc1ccc(Oc2ccccc2)cc1)NCCc1ccc(O)cc1 [Compound 43, N-(4-Hydroxyphenethyl)-2-(4-phenoxyphenyl)acetamide]",equipotent,–
"C[C@H](C(=O)NCCc1ccc(O)c(O)c1)c1cccc(C(=O)c2ccccc2)c1 [Compound 50, (S)-2-(3-Benzoylphenyl)-N-(3,4-dihydroxyphenethyl)propanamide]",–,stability in the C3H10T1/2 cell cultures [2]: significant degradation
"C[C@H](CNC(=O)NCCc1ccc(O)cc1)c1cccc(C(=O)c2ccccc2)c1 [Compound 60, (S)-1-(2-(3-Benzoylphenyl)propyl)-3-(4-hydroxyphenethyl)urea]",comparable to that of 36,"cell viability / toxicity, BJ-hTERT [5]: toxic"
"COc1ccc(COC[C@@H](C)c2cccc(C(=O)c3ccccc3)c2)cc1 [Compound 58, (S)-(3-(1-(4-Methoxybenzyloxy)propan-2-yl)phenyl)(phenyl)methanone]",almost no activity,–
"C[C@H](C(=O)NCCc1ccc(O)cc1)c1cccc(Cc2ccccc2)c1 [Compound 40, (S)-2-(3-Benzylphenyl)-N-(4-hydroxyphenethyl)propanamide]",less potent than 36,–
"COc1ccc(C(=O)NC[C@@H](C)c2cccc(C(=O)c3ccccc3)c2)cc1 [Compound 57, (S)-N-(2-(3-Benzoylphenyl)propyl)-4-methoxybenzamide]",retained the activity,–
"COc1ccc2cc([C@@H](C)C(=O)NCCc3ccc(O)cc3)ccc2c1 [Compound 38, (R)-N-(4-Hydroxyphenethyl)-2-(6-methoxynaphthalen-2-yl)propanamide]",lower activity than did 35,–
(S)-2-(3-Benzoylphenyl)-N-(2-hydroxyphenethyl)propanamide [Compound 44],slightly decreased at 20 µM,–
"C[C@H](C(=O)NCCc1ccc(O)cc1)c1cccc(C(O)c2ccccc2)c1 (stereo partly drawn) [Compound 39, (2S)-2-(3-(Hydroxy(phenyl)methyl)phenyl)-N-(4-hydroxyphenethyl)propanamide]",less potent than 36,–
"C[C@H](CNC(=O)c1ccc(O)cc1)c1cccc(C(=O)c2ccccc2)c1 [Compound 55, (S)-N-(2-(3-Benzoylphenyl)propyl)-4-hydroxybenzamide]",better activity,–
"CC(C(=O)NCCc1ccc(O)cc1)c1cccc(C(=O)c2ccccc2)c1 (racemic) [Compound 37, (±)-2-(3-Benzoylphenyl)-N-(4-hydroxyphenethyl)propanamide]",lower activity than did 36,–
"C[C@H](C(=O)NCCc1ccc(O)cc1)c1cccc(C(=O)c2ccccc2)c1 [Compound 36, (S)-2-(3-Benzoylphenyl)-N-(4-hydroxyphenethyl)propanamide]",high activity,"inhibition of Gli-reporter activity in Rh30 cells, in words [3]: downregulated; exogenous Gli1 protein level [4]: not reduced; stability in the C3H10T1/2 cell cultures [2]: stable; toxicity towards the C3H10T1/2 cells [6]: minimal toxicity as compared to 32; cell viability / toxicity, BJ-hTERT [5]: without showing toxicity"
(S)-2-(3-Benzoylphenyl)-N-(4-hydroxy-3-methoxyphenethyl)propanamide [Compound 51],reduced the activity by about half,–
"O=C(Cc1cccc(Oc2ccccc2)c1)NCCc1ccc(O)cc1 [Compound 42, N-(4-Hydroxyphenethyl)-2-(3-phenoxyphenyl)acetamide]",equipotent,–
"C[C@H](C(=O)Nc1ccc(O)cc1)c1cccc(C(=O)c2ccccc2)c1 [Compound 54, (S)-2-(3-Benzoylphenyl)-N-(4-hydroxyphenyl)propanamide]",decreased activity,–
(S)-2-(3-Benzoylphenyl)-N-phenethylpropanamide [Compound 48],significantly lower activity than 36,–
"C[C@H](CNC(=O)CCc1ccc(O)cc1)c1cccc(C(=O)c2ccccc2)c1 [Compound 56, (S)-N-(2-(3-Benzoylphenyl)propyl)-3-(4-hydroxyphenyl)propanamide]",modest increase in the potency,–
(S)-2-(3-Benzoylphenyl)-N-(4-chlorophenethyl)propanamide [Compound 49],slightly lower activity than 36,–
(S)-2-(3-Benzoylphenyl)-N-(3-hydroxy-4-methoxyphenethyl)propanamide [Compound 52],reduced the activity by about half,–
"C[C@H](COC(=O)NCCc1ccc(O)cc1)c1cccc(C(=O)c2ccccc2)c1 [Compound 62, (S)-2-(3-Benzoylphenyl)propyl 4-hydroxyphenethylcarbamate]",substantially decreased the activity,–
"C[C@H](CNC(=O)Nc1ccc(O)cc1)c1cccc(C(=O)c2ccccc2)c1 [Compound 59, (S)-1-(2-(3-Benzoylphenyl)propyl)-3-(4-hydroxyphenyl)urea]",comparable to that of 36,"cell viability / toxicity, BJ-hTERT [5]: toxic"
"CC(C)Cc1ccc(C(C)C(=O)NCCc2ccc(O)cc2)cc1 (stereo not drawn) [Compound 34, N-(4-Hydroxyphenethyl)-2-(4-isobutylphenyl)propanamide]",modest inhibition,–
